Calls of active or inactive are those of the source. The rule behind the calls is not given here.
Tests used:
[1] = molecular target: T1, Fatty-acid amide hydrolase 1 (Homo sapiens) (UniProt O00519); experiment: Inhibition of human recombinant MBP-tagged FAAH expressed in Escherichia coli cells at 1 uM using AAMCA as substrate incubated for 15 mins followed by substrate addition and measured after every 20 mins for 4 hrs by fluorescence based assay relative to control
T1 sequence (whole entry): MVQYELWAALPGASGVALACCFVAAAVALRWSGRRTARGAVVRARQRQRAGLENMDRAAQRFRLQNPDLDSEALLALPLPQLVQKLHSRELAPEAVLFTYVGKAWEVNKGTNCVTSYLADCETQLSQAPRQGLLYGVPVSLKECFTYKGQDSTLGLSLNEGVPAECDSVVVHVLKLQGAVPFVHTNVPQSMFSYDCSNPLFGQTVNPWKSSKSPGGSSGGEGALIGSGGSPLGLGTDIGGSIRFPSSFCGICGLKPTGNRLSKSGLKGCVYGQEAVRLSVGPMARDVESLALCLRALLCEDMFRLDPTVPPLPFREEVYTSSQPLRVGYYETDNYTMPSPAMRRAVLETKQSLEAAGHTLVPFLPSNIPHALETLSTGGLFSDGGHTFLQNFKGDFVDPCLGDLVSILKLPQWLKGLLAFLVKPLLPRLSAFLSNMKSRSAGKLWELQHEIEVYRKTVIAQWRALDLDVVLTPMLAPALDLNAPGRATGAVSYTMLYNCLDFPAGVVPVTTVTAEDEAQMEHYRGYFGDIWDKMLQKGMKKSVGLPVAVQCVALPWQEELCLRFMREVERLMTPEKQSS
In short: (§1)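 Fluorescent FAAH assay with arachidonoyl 7-amino-4-methylcoumarin amide as substrate; compound tested at a single concentration of 1 µM; percent inhibition reported.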

[2] = molecular target: T2, Fatty-acid amide hydrolase 1 (Rattus norvegicus) (UniProt P97612); experiment: Inhibition of rat recombinant His/GST-tagged FAAH expressed in Escherichia coli cells at 1 uM using AAMCA as substrate incubated for 15 mins followed by substrate addition and measured after every 20 mins for 4 hrs by fluorescence based assay relative to control; in short: as §1
T2 sequence (whole entry): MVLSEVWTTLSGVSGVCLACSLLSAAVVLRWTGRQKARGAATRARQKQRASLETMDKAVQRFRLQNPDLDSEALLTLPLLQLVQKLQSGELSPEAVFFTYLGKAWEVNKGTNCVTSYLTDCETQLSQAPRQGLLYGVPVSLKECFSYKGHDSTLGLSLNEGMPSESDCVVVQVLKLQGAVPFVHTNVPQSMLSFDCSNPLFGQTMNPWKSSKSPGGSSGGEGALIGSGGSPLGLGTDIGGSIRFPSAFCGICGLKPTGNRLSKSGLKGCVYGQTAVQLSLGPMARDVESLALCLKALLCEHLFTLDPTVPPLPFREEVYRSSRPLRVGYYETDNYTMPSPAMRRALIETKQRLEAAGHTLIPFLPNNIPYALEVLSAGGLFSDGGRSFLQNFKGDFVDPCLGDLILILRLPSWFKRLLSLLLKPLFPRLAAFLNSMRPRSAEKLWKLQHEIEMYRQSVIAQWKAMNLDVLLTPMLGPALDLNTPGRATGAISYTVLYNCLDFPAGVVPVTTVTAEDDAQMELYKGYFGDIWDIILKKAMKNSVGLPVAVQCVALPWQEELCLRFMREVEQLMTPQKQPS

[3] = molecular target: Cannabinoid receptor 1 (Rattus norvegicus) (UniProt P20272); experiment: Displacement of [3H]CP55940 from CB1 receptor in rat brain by competition-equilibrium binding analysis; type: tissue-based
In short: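 Rat brain membranes as CB1 source; competition-equilibrium binding against [3H]CP-55,940.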
Target sequence in this assay (P20272 whole entry): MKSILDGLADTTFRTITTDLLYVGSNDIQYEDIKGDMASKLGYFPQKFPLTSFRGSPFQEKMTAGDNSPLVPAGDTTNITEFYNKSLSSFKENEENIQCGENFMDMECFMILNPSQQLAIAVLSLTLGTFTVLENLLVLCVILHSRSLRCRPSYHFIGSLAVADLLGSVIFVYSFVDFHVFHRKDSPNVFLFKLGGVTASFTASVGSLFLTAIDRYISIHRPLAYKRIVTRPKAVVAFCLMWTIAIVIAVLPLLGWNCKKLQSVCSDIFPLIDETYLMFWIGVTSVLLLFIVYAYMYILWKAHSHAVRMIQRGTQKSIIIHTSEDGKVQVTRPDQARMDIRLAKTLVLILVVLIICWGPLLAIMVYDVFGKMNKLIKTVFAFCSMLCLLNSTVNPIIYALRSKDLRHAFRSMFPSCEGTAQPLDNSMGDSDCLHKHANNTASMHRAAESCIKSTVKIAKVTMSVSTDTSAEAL

[4] = molecular target: Cannabinoid receptor 2 (Mus musculus) (UniProt P47936); experiment: Displacement of [3H]CP55940 from mouse CB2 receptor expressed in HEK293 cells by competition-equilibrium binding analysis; type: cell-based
In short: (§2)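 HEK293 cell membranes expressing mouse or human CB2; competition-equilibrium binding against [3H]CP-55,940.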

[5] = molecular target: Cannabinoid receptor 2 (Homo sapiens) (UniProt P34972); experiment: Displacement of [3H]CP55940 from human CB2 receptor expressed in HEK293 cells by competition-equilibrium binding analysis; type: cell-based; in short: as §2
[6] = molecular target: T3, Monoglyceride lipase (Homo sapiens) (UniProt Q99685); conditions: at 1 µM
T3 sequence (whole entry): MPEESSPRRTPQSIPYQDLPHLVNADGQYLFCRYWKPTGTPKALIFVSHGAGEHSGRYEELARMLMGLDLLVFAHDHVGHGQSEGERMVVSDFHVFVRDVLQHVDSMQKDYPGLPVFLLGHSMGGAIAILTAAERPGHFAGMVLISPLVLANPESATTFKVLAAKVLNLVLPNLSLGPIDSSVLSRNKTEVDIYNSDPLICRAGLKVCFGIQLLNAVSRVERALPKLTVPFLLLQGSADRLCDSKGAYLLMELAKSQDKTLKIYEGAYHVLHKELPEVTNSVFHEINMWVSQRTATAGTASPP

[7] = molecular target: Cannabinoid receptor 1 (Rattus norvegicus) (UniProt P20272); experiment: Displacement of [3H]CP55940 from CB1 receptor in rat brain by competition-equilibrium binding analysis
Target sequence in this assay (P20272 whole entry, looked up): as the sequence (P20272 whole entry) above

[8] = Ratio of IC50 for rat recombinant His/GST-tagged FAAH expressed in Escherichia coli cells to IC50 for human recombinant MBP-tagged FAAH expressed in Escherichia coli cells by fluorescence based assay
[9] = molecular target: T4, Fatty-acid amide hydrolase 1 (Homo sapiens, UniProt O00519); experiment: Inhibition of human recombinant MBP-tagged FAAH expressed in Escherichia coli cells using AAMCA as substrate incubated for 15 mins followed by substrate addition and measured after every 20 mins for 4 hrs by fluorescence based assay
T4 sequence (O00519 whole entry): T1 sequence (whole entry)
In short: (§3)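 Fluorescent enzyme assay in throughput format. Human recombinant FAAH or purified rat FAAH used arachidonoyl 7-amino-4-methylcoumarin amide as substrate; human recombinant MGL was run by a similar fluorometric procedure.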

[10] = molecular target: T5, Fatty-acid amide hydrolase 1 (Rattus norvegicus, UniProt P97612); experiment: Inhibition of rat recombinant His/GST-tagged FAAH expressed in Escherichia coli cells using AAMCA as substrate incubated for 15 mins followed by substrate addition and measured after every 20 mins for 4 hrs by fluorescence based assay; in short: as §3
T5 sequence (P97612 whole entry): T2 sequence (whole entry)

[11] = molecular target: T6, Monoglyceride lipase (Homo sapiens, UniProt Q99685); experiment: Inhibition of human recombinant His-tagged MGL expressed in Escherichia coli BL21 DE3 cells using AHMMCE as substrate preincubated with enzyme for 15 mins followed by substrate addition and measured after every 15 mins for 3 hrs by fluorescence based assay; in short: as §3
T6 sequence (Q99685 whole entry): T3 sequence (whole entry)

[12] = Stability in human liver microsomes assessed as half life; type: ADME, Microsome
In short: (§4)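 Stability assessed as half-life in human, rat and mouse plasma and gastric fluid, and in human, rat and mouse liver microsomal preparations.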

[13] = Stability in rat liver microsomes assessed as half life; type: ADME, Microsome; in short: as §4
[14] = Stability in mouse liver microsomes assessed as half life; type: ADME, Microsome; in short: as §4
[15] = Stability in human plasma assessed as half life; type: ADME, cell-free; in short: as §4
[16] = Stability in rat plasma assessed as half life; type: ADME, cell-free; in short: as §4
[17] = Stability in mouse plasma assessed as half life; type: ADME, cell-free; in short: as §4
[18] = Stability in human gastric fluid assessed as half life; type: ADME, tissue-based, Gastric juice; in short: as §4
[19] = Stability in rat gastric fluid assessed as half life; type: ADME, tissue-based, Gastric juice; in short: as §4
[20] = Stability in mouse gastric fluid assessed as half life; type: ADME, tissue-based, Gastric juice; in short: as §4
[21] = Drug concentration in plasma (unknown origin) at 2 mg/kg, iv measured after 15 mins; type: ADME, organism-based
In short: (§5)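 Cassette pharmacokinetics: compounds given together at 2 mg/kg iv; brain and plasma levels (µg/mL) measured at 15 min.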

[22] = Drug concentration in brain (unknown origin) at 2 mg/kg, iv measured after 15 mins; type: ADME, organism-based; conditions: read-out: Ct; in short: as §5
[23] = species: Homo sapiens; experiment: Selectivity ratio of IC50 for human recombinant His-tagged MGL expressed in Escherichia coli BL21 DE3 cells to IC50 for human recombinant MBP-tagged FAAH expressed in Escherichia coli cells by fluorescence based assay
[24] = species: Homo sapiens; experiment: Selectivity ratio of IC50 for human full length ABHD6 expressed in Escherichia coli cells to IC50 for human recombinant MBP-tagged FAAH expressed in Escherichia coli cells by fluorescence based assay
[25] = Selectivity ratio of IC50 for human recombinant His-tagged MGL expressed in Escherichia coli BL21 DE3 cells to IC50 for rat recombinant His/GST-tagged FAAH expressed in Escherichia coli cells by fluorescence based assay
[26] = Selectivity ratio of IC50 for human full length ABHD6 expressed in Escherichia coli cells to IC50 for rat recombinant His/GST-tagged FAAH expressed in Escherichia coli cells by fluorescence based assay
[27] = molecular target: T2, Fatty-acid amide hydrolase 1 (Rattus norvegicus); experiment: Inhibition of FAAH in rat brain at 10 uM incubated for 30 mins followed by incubation with FP-Rh probe for 45 mins by ABPP assay; type: tissue-based
In short: (§6)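 Gel-based competitive ABPP on rat brain membrane homogenates (10 mg/mL protein). Compound at 1 and 10 μM or DMSO for 30 min at room temperature, then 10 μM rhodamine-tagged fluorophosphonate probe for 45 min at room temperature. FAAH was run with a reference FAAH inhibitor at 10 μM as positive control. Serine hydrolase labelling read by in-gel fluorescence.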

[28] = molecular target: T7, Monoglyceride lipase (Rattus norvegicus) (UniProt Q8R431); experiment: Inhibition of MGL in rat brain at 10 uM incubated for 30 mins followed by incubation with FP-Rh probe for 45 mins by ABPP assay; type: tissue-based; in short: as §6
T7 sequence (whole entry): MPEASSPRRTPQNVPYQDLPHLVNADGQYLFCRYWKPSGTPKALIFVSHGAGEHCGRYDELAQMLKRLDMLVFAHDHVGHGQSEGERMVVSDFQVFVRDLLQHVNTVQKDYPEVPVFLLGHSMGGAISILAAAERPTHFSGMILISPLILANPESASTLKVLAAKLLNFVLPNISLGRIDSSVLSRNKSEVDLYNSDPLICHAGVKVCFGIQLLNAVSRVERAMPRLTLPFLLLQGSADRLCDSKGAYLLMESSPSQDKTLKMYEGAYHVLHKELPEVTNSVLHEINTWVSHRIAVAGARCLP

[29] = molecular target: T8, Monoacylglycerol lipase ABHD6 (Rattus norvegicus) (UniProt Q5XI64); experiment: Inhibition of ABHD6 in rat brain at 10 uM incubated for 30 mins followed by incubation with FP-Rh probe for 45 mins by ABPP assay; type: tissue-based; in short: as §6
T8 sequence (whole entry): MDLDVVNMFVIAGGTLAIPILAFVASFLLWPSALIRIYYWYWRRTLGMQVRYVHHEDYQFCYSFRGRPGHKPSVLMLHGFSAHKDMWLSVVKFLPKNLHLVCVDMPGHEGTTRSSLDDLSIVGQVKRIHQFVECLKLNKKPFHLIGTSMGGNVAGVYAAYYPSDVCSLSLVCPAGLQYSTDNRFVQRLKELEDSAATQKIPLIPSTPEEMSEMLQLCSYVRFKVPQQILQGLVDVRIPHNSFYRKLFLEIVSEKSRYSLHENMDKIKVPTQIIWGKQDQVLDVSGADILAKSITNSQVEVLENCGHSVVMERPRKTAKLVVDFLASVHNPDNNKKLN

Chain of Cannabinoid receptor 2 (Mus musculus) (P47936 whole entry): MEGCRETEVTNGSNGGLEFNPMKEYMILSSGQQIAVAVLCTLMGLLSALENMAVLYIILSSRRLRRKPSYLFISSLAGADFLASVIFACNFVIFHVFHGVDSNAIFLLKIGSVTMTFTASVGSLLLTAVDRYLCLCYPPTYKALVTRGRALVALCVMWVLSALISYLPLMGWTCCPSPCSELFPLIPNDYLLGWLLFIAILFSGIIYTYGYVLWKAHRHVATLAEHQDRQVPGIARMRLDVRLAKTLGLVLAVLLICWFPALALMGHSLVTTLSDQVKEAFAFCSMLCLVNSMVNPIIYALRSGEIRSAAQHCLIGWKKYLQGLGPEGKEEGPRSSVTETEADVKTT
Chain of Cannabinoid receptor 2 (Homo sapiens) (P34972 whole entry): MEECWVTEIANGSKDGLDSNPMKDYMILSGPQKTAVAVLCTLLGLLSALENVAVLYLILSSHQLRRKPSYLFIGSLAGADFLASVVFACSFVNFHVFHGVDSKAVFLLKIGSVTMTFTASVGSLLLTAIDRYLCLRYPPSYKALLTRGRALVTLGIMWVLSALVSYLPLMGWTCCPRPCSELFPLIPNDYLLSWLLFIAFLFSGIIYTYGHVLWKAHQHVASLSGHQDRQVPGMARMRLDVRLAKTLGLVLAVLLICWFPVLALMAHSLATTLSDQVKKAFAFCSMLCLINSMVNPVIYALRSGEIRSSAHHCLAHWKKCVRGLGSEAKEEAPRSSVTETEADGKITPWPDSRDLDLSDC

Structure (SMILES) | inhibition [1] | inhibition [2] | Activity [3] | Activity [4] | Activity [5] | inhibition [6] | Activity [7] | Ratio IC50 [8] | IC50 [9] [nM] | IC50 [10] [nM] | IC50 [11] [nM] | half-life [12] [min] | half-life [13] [min] | half-life [14] [min] | half-life [15] [min] | half-life [16] [min] | half-life [17] [min] | half-life [18] [min] | half-life [19] [min] | half-life [20] [min] | also measured
O=C(Nc1cccc(N2CCS(=O)(=O)CC2)c1)N1CCC(c2ccccc2)CC1 | inactive | inactive | inactive | inactive | inactive | inactive | inactive | – | – | – | – | – | – | – | – | – | – | – | – | – | –
CN(C)c1ccc(C2CCN(C(=O)Oc3cccc(N4CCS(=O)(=O)CC4)c3)CC2)cc1 | – | – | inactive | inactive | inactive | – | inactive | 2 to 3 | 2.4 | 6.9 | > 1000 | 15 to 25 | 15 to 25 | 15 to 25 | > 60 | > 60 | > 60 | > 60 | > 60 | > 60 | concentration at 0.25 h [21]: 746 ng/mL; concentration at 0.25 h [22]: 1110 ng/mL; Ratio IC50 [23]: > 1000; Ratio IC50 [24]: > 1000; Ratio IC50 [25]: > 1000; Ratio IC50 [26]: > 1000
O=C(Nc1cccc(N2CCS(=O)(=O)CC2)c1)N1CCN(c2ccccc2)CC1 | inactive | inactive | inactive | inactive | inactive | inactive | inactive | – | – | – | – | – | – | – | – | – | – | – | – | – | –
O=C(Oc1cccc(N2CCS(=O)(=O)CC2)c1)N1CCC(c2ccc(N3CCCC3)cc2)CC1 | – | – | inactive | inactive | inactive | – | inactive | 2 to 3 | 3.5 | 6.3 | > 1000 | 15 to 25 | 15 to 25 | 15 to 25 | > 60 | > 60 | > 60 | > 60 | > 60 | > 60 | Ratio IC50 [23]: > 1000; Ratio IC50 [24]: > 1000; Ratio IC50 [25]: > 1000; Ratio IC50 [26]: > 1000
O=C(Nc1cccnn1)N1CCC(=Cc2cccc(Oc3ccc(C(F)(F)F)cn3)c2)CC1 | – | – | – | – | – | – | – | – | – | – | – | – | – | – | – | – | – | – | – | – | inhibition [27]: Active; inhibition [28]: inactive; inhibition [29]: inactive

Reference: ChEMBL document CHEMBL4359929, “Piperidine and piperazine inhibitors of fatty acid amide hydrolase targeting excitotoxic pathology” (Bioorg Med Chem, 2019)
